# Experimental data as given in ChEMBL document CHEMBL5506013, “Mitochondria-Selective Dicationic Small-Molecule Ligand Targeting G-Quadruplex Structures for Human Colorectal Cancer Therapy” (J Med Chem, 2024).
# Calls of active or inactive are those of the source. No cut-off for these calls is given here.
# What was measured:
# DNA [1] = test: Binding affinity to SS19 DNA (non-G4 DNA) (unknown origin) assessed as dissociation constant measured upto 150 secs by isothermal titration calorimetry assay; type: nucleic-acid assay
# HCT-116 [2] = test: Downregulation of ND1 gene expression in human HCT-116 cells at 0 to 4 uM measured after 48 hrs by q-PCR analysis; type: functional, cell-based; conditions: dose 0-4 µM
# HFF-1 = test: Downregulation of ND1 gene expression in human HFF-1 cells at 0 to 4 uM measured after 48 hrs by q-PCR analysis; type: functional, cell-based; conditions: dose 0-4 µM
# HCT-116 [3] = test: Downregulation of ND4 mRNA level in human HCT-116 cells at 0 to 4 uM measured after 48 hrs by qRT-PCR analysis; type: functional, cell-based; conditions: dose 0-4 µM
# HCT-116 [4] = test: Downregulation of ND4 protein level in human HCT-116 cells at upto 4 uM incubated for 48 hrs by Western blot analysis; type: functional, cell-based
# HCT-116 [5] = test: Downregulation of mitochondrial respiratory chain complex I level in human HCT-116 cells at upto 4 uM measured after 48 hrs by Western blot analysis; type: functional, cell-based
# HCT-116 [6] = test: Downregulation of mitochondrial respiratory chain complex-IV level in human HCT-116 cells at upto 4 uM measured after 48 hrs by Western blot analysis; type: functional, cell-based
# HCT-116 [7] = test: Inhibition of glycolysis in human HCT-116 cells assessed as reduction in glucose consumption at upto 4 uM measured after 3 hrs by Seahorse XFe24 analyzer; type: functional, cell-based
# HCT-116 [8] = test: Induction of DNA damage in human HCT-116 assessed as increase in gammaH2AX level at upto 4 uM incubated for 72 hrs by Western blot analysis; type: functional, cell-based
# Procedure, shortened: (§1)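 HCT116 cells treated with ligand at 0-4 uM for 72 h. Lysates immunoblotted for Lamin B1, p53, p21, p16, gamma-H2A.x, caspase-3 and cleaved caspase-3, with beta-actin as loading control.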
# Quadruplex DNA [9] = test: Binding affinity to mito 78 G4 DNA (unknown origin) assessed as increase in fluorescence intensity by fluorescence spectrophotometric analysis; type: nucleic-acid assay
# Procedure, shortened: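 Fluorescence titration in buffer. Ligand at 5 uM mixed with 20 uM pre-annealed DNA (95 °C for 10 min, slow cooling). Emission collected at 550-800 nm and monitored at 650 nm. Result reported as fold enhancement F/F0 over ligand alone.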
# DNA [10] = test: Binding affinity to SS19 DNA (non-G4 DNA) (unknown origin) assessed as increase in CD signal at 5 uM by circular dichroism spectroscopic analysis; type: nucleic-acid assay
# Quadruplex DNA [11] = test: Binding affinity to Mito 29 G4 DNA (unknown origin) assessed as change in melting temperature at 5 uM by circular dichroism spectroscopic analysis; type: nucleic-acid assay
# Quadruplex DNA [12] = test: Binding affinity to Mito 55 G4 DNA (unknown origin) assessed as change in melting temperature at 5 uM by circular dichroism spectroscopic analysis; type: nucleic-acid assay
# [13] = Drug localization in mitochondria of human HCT-116 cells at upto 4 uM incubated for 1 hrs by mito-tracker deep red staining based live cell imaging analysis; type: ADME; conditions: hct-116, 1 h
# [14] = Drug localization in human HCT-116 cells by measuring red foci at 4 uM incubated for 1 hr in presence of cyclosporin A by hoechst33342 staining based analysis; type: ADME, cell-based; conditions: hct-116, 1 h
# Procedure, shortened: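 Pretreatment of live HCT116 cells: FCCP 1 uM for 20 min, cyclosporin A 1 uM for 24 h, DMOG 100 uM for 24 h, or MitoPDS at several concentrations for 3 h (applied after dye loading). Cells loaded with ligand 4 uM (excitation 488 nm) for 1 h and Hoechst33342 1 uM for 30 min. Red foci counted by confocal imaging in 100 cells. Mean ± SEM, t test.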
# [15] = Drug localization in human HCT-116 cells by measuring red foci at 4 uM incubated for 1 hr in presence of RNA by hoechst33342 staining based analysis; type: ADME, cell-based; conditions: hct-116, 1 h
# Procedure, shortened: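 Live HCT116 cells loaded with ligand 4 uM for 1 h and Hoechst33342 1 uM for 30 min, then fixed. Fixed cells digested with 200 units DNase I or RNase A for 3 h. Red foci imaged by confocal microscopy in 100 cells. Mean ± SEM, t test.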
# HCT-116 [16] = test: Downregulation of lamin B1 level in human HCT-116 cells measured after 72 hrs by immunofluorescence analysis; type: functional, cell-based; conditions: dose <= 4.0 µM
# Procedure, shortened: (§2)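 HCT116 cells treated with ligand at 0-4 uM for 72 h. Lamin B1 and Ki67 imaged by immunofluorescence (excitation 635 nm), or lamin B1 probed on Western blot with β-actin as loading control.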
# HCT-116 [17] = test: Downregulation of Ki67 expression level in human HCT-116 cells at upto 4 uM measured after 72 hrs by immunofluorescence analysis; type: functional, cell-based; procedure, shortened: as §2
# HCT-116 [18] = test: Upregulation of p21 level in human HCT-116 cells at upto 4 uM measured after 72 hrs by Western blot analysis; type: functional, cell-based
# Procedure, shortened: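 HCT116 cells exposed to the ligand at 0–4 µM for 72 h. Lysates were immunoblotted for p21 together with Lamin B1, p53, p16 and γ-H2A.x, with β-actin as the loading reference.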
# HCT-116 [19] = test: Upregulation of p16 level in human HCT-116 cells at upto 4 uM measured after 72 hrs by Western blot analysis; type: functional, cell-based; procedure, shortened: as §1
# HCT-116 [20] = test: Induction of apoptosis in human HCT-116 cells at upto 4 uM measured after 72 hrs by annexin V-BUV396 and 7-AAD staining based flow cytometry analysis (reference value: 2.64%); type: functional; conditions: up to 4 µM
# Procedure, shortened: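 HCT116 cells treated at 0-4 uM for 72 h, stained with Annexin V-BUV396 and 7-AAD, and the apoptotic fraction quantified by flow cytometry.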
# [21] = Toxicity in BALB/c nude mouse assessed as change in body weight at 5 mg/kg, iv administered every two days for 16 days; type: organism-based; conditions: in vivo, 384 h, time 16 day
# Procedure, shortened: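 Male Balb/c nude mice bearing HCT116 xenografts, 6 per group, given PBS or ligand 5 mg/kg intravenously every two days. Body weight tracked over 16 days.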
# [22] = Toxicity in BALB/c nude mouse assessed as change in white blood cell count at 5 mg/kg, iv administered every two days for 16 days; type: organism-based; conditions: in vivo, 384 h, time 16 day
# Procedure, shortened: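 HCT116 xenograft-bearing male Balb/c nude mice (6/group) dosed iv at 5 mg/kg every two days or with PBS. Whole blood collected at sacrifice on day 16 for hematology parameters.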
# [23] = Toxicity in BALB/c nude mouse assessed as effect on lung at 5 mg/kg, iv measured after 16 hrs post injection by H and E staining based analysis; type: organism-based; conditions: in vivo
# HCT-116 [24] = test: Induction of cell senescence in human HCT-116 cells assessed by increase SA-beta-Gal positive cells at upto 4 uM measured after 72 hrs by SA-bet-gal assay
smiles,measurement,setting,value
C(=C\c1ccc2ccccc2[n+]1CCCCCCCC[n+]1c(/C=C/c2ccc(N3CCCCC3)cc2)ccc2ccccc21)/c1ccc(N2CCCCC2)cc1.[I-].[I-],Kd,DNA [1],> 4.7 µM
same,Activity,HCT-116 [2],Active
same,Activity,HFF-1,inactive
same,Activity,HCT-116 [3],Active
same,Activity,HCT-116 [4],Active
same,Activity,HCT-116 [5],Active
same,Activity,HCT-116 [6],Active
same,inhibition,HCT-116 [7],Active
same,Activity,HCT-116 [8],Active
same,Activity,Quadruplex DNA [9],Active
same,Activity,DNA [10],inactive
same,ΔTm,Quadruplex DNA [11],3.6 °C
same,ΔTm,Quadruplex DNA [12],3.6 °C
same,Drug uptake,[13],Active
same,Drug uptake,[14],Active
same,Drug uptake,[15],Active
same,Activity,HCT-116 [16],Dose-Dependent Effect
same,Activity,HCT-116 [17],Active
same,Activity,HCT-116 [18],Active
same,Activity,HCT-116 [19],Active
same,Activity,HCT-116 [20],27.4%
same,Activity,[21],Non-Toxic
same,Activity,[22],Non-Toxic
same,Activity,[23],Non-Toxic
same,Activity,HCT-116 [24],Active
